Assay results of several laboratories.
Lines come from different studies, so protocols differ. pIC50: −log10 of the molar value.
MMP14: Matrix metalloproteinase-14 (MMP14, Homo sapiens, UniProt P50281)
Kir1 channel protein: Kir1 channel protein (Aedes aegypti, UniProt L0EQS9)
ABHD6: Monoacylglycerol lipase ABHD6 (ABHD6, Homo sapiens, UniProt Q9BV23)
NTSR1: Neurotensin receptor type 1 (NTSR1, Homo sapiens, UniProt P30989)
BTK: Tyrosine-protein kinase BTK (BTK, Homo sapiens, UniProt Q06187)

SMILES	target	read-out	mode	method	pH	notes	pIC50
COc1cc(C[C@H]2C(=O)OC[C@@H]2Cc2ccc(OC)c(OC)c2)ccc1O	Dual 3',5'-cyclic-AMP and -GMP phosphodiesterase 11A (PDE11A, Homo sapiens, UniProt Q9HCR9)	enzyme activity	inhibitor				< 4.70
CC/C(=N\NC(=O)C(C)Nc1ccccc1)c1ccc(O)c(C)c1O (stereo not shown)	Ribosomal protein S6 kinase alpha-5 (RPS6KA5, Homo sapiens, UniProt O75582)	enzyme activity	inhibitor				7.88
Cn1nc(C(=O)NCc2ccc(C(=O)O)cc2)cc1-c1ccc2[nH]c(-c3cncnc3)cc2c1	MMP14	enzyme activity	inhibitor				< 4.70
O=[N+]([O-])c1ccc(N2CCN(S(=O)(=O)c3ccc(Cl)cc3)CC2)cc1NCc1ccco1	Kir1 channel protein	ion flux	inhibitor				6.08
COc1ccc(-c2nsc(NC(=O)[C@@H]3C[C@H]3C)c2C)cc1	Metabotropic glutamate receptor 8 (GRM8, Homo sapiens, UniProt O00222)	calcium signal	antagonist				< 4.90
O=C(Oc1nsnc1N1CCC2CCCCC2C1)N1CCCCC1 (stereo not shown)	ABHD6	enzyme activity	inhibitor	fluorescence		lysate	6.25
Cc1cc(Cc2cc(C)cc(C(C)(C)C)c2O)c(O)c(C(C)(C)C)c1	Sarcoplasmic/endoplasmic reticulum calcium ATPase 1 (ATP2A1, Oryctolagus cuniculus, UniProt P04191)	ATPase activity	inhibitor	absorbance	pH 7.3		5.44
Cc1noc(-c2cc3cc(-c4nc(C(=O)NCc5ccc(=O)[nH]c5)[nH]c4C)ccc3[nH]2)n1	MMP14	enzyme activity	inhibitor				< 4.62
O=[N+]([O-])c1ccc(N2CCN(S(=O)(=O)c3ccc(F)cc3)CC2)cc1NCc1ccccn1	Kir1 channel protein	ion flux	inhibitor				6.10
Cc1noc(-c2cc3cc(-c4nc(C(=O)NCc5ccccc5)[nH]c4C)ccc3[nH]2)n1	MMP14	enzyme activity	inhibitor				< 4.70
N#Cc1ccc(N2CCN(S(=O)(=O)c3ccc(F)cc3)CC2)cc1NCc1ccncc1	Kir1 channel protein	ion current	inhibitor	patch clamp			7.56
Cc1cc(O)cc(C)c1C[C@H](NC(=O)[C@@H]1CCCN1C(=O)[C@H](CCCNC(=N)N)NC(=O)[C@H](CCCNC(=N)N)N(C)C(=O)CNC(=O)[C@@H](CO)NC(=O)CNC(=O)[C@H](Cc1cn(CCNC(=O)[C@H](CC(C)C)NC(=O)[C@H](CC(C)C)NC(=O)C2OC2C(=O)O)nn1)NC(=O)CN1CCN(CC(=O)O)CCN(CC(=O)O)CCN(CC(=O)O)CC1)C(=O)N[C@H](C(=O)N[C@@H](CC(C)C)C(=O)O)C(C)(C)C (mixture of isomers)	NTSR1	ligand displacement		radioligand			7.35
O=[N+]([O-])c1ccc(N2CCN(S(=O)(=O)c3ccc(Cl)cc3)CC2)cc1NCc1cccnc1	Kir1 channel protein	ion flux	inhibitor				5.83
C=CC(=O)Nc1cc(Nc2nccc(Nc3cc(Cl)c(F)cc3C(C)(C)O)n2)c(OC)cc1N1CC[C@@H](N(C)C)C1	BTK	enzyme activity	inhibitor			with preincubation	6.67
CC[C@H](C)[C@H](NC(C)=O)C(=O)N[C@@H](CCC(=O)O)C(=O)N[C@H](C(=O)N[C@H](C=O)CC(=O)O)[C@@H](C)O	Caspase-8 (CASP8, Homo sapiens, UniProt Q14790)	enzyme activity	inhibitor				8.76
CC(C)=CCCC(C)=CCn1cc(CC(P(=O)(O)O)P(=O)(O)O)nn1	Protein farnesyltransferase (Rattus norvegicus, UniProt Q02293+Q04631)	enzyme activity	inhibitor	HPLC			3.30
CC1=CC(=O)C(C(C)C)=CC1=O	Cytochrome P450 2E1 (CYP2E1, Homo sapiens, UniProt P05181)	enzyme activity	inhibitor	HPLC			4.01
O=C(Oc1nsnc1N1CCCCC1)N1CCOCC1	ABHD6	enzyme activity	inhibitor	fluorescence		lysate	7.28
O=[N+]([O-])c1ccc(N2CCN(S(=O)(=O)c3ccc(F)cc3)CC2)cc1NCc1ccncc1	Kir1 channel protein	ion flux	inhibitor				6.41

SMILES	target	read-out	mode	method	pH	notes	pIC50
Cc1noc(-c2cc3cc(-c4nc(C(N)=O)[nH]c4C)ccc3[nH]2)n1	MMP14	enzyme activity	inhibitor				< 4.55
O=C(c1cc(O)c(O)c([N+](=O)[O-])c1)c1ccccc1F	Catechol O-methyltransferase (COMT, Sus scrofa, UniProt Q99028)	enzyme activity	inhibitor				7.55
Cc1noc(-c2cc3cc(-c4cc(C(=O)NCc5ccc(C(=O)O)cc5)nn4C)ccc3[nH]2)n1	MMP14	enzyme activity	inhibitor				< 4.70
N#Cc1ccc(N2CCN(S(=O)(=O)c3ccc(Cl)cc3)CC2)cc1NCc1ccncc1	Kir1 channel protein	ion current	inhibitor	patch clamp			7.41
NC(=O)c1cccc(-c2cccc(OC(=O)NC3CCCCC3)c2)c1	Arylacetamide deacetylase (Homo sapiens, UniProt P22760)	enzyme activity	inhibitor				6.72
O=[N+]([O-])c1ccc(N2CCN(S(=O)(=O)c3ccc(Cl)cc3)CC2)cc1NCc1ccncc1	Kir1 channel protein	ion flux	inhibitor				6.12
Cc1cnc(-c2ccc(-c3ccc(NC(=O)Nc4c(F)cc(F)cc4F)cc3F)c3c2C(=O)NC3)[nH]1	Mitogen-activated protein kinase kinase kinase 19 (MAP3K19, Homo sapiens, UniProt Q56UN5)	enzyme activity	inhibitor				7.76
Cc1noc(-c2cc3cc(-c4nc(C(=O)NCc5cccnc5)[nH]c4C)ccc3[nH]2)n1	MMP14	enzyme activity	inhibitor				< 4.70
COc1ccc(F)cc1C(=O)NCc1ccc(-c2nn([C@@H](C)C(F)(F)F)c(N)c2C(N)=O)cc1	BTK	phosphorylation in cells	inhibitor				8.41
Cc1noc(-c2cc3cc(-c4nc(C(=O)NCc5ccccn5)[nH]c4C)ccc3[nH]2)n1	MMP14	enzyme activity	inhibitor				< 4.70
CCC1(c2ccc(C)cc2)C(=O)N(C(=O)OC(C)C)N1C(=O)OC(C)C (stereo not shown)	Prolyl endopeptidase (Mus musculus, UniProt Q9QUR6)	enzyme activity	inhibitor				5.35
N#CN1C[C@H](n2nc(-c3ccc(Oc4ccc(Cl)cn4)cc3)c(C(N)=O)c2N)CCC12CC2	BTK	enzyme activity	inhibitor				8.40 to 9.30
COc1ccc2c(Oc3ccc4c(C(=O)Nc5ccccc5N)cccc4c3)ccnc2c1	BTK	enzyme activity	inhibitor				< 6.30
COc1cc2c(NC3CCN(C)CC3)nc(N3CCCN(C)CC3)nc2cc1OCCCN(C)C	Lysine-specific demethylase 4E (KDM4E, Homo sapiens, UniProt B2RXH2)	enzyme activity	inhibitor				< 4.24
Cc1cc(O)cc(C)c1C[C@H](NC(=O)[C@@H]1CCCN1C(=O)[C@H](CCCNC(=N)N)NC(=O)[C@H](CCCNC(=N)N)N(C)C(=O)CNC(=O)[C@@H](CO)NC(=O)CNC(=O)[C@H](Cc1cn(CCNC(=O)[C@H](Cc2ccc(O)cc2)NC(=O)[C@H](CC(C)C)NC(=O)C2OC2C(=O)O)nn1)NC(=O)CN1CCN(CC(=O)O)CCN(CC(=O)O)CCN(CC(=O)O)CC1)C(=O)N[C@H](C(=O)N[C@@H](CC(C)C)C(=O)O)C(C)(C)C (mixture of isomers)	NTSR1	ligand displacement		radioligand			7.06
CN1CCN(c2ccc(Nc3ncc4cc(C#N)c(=O)n(C5CCCC5)c4n3)cc2)CC1	BTK	enzyme activity	inhibitor				6.38
O=[N+]([O-])c1ccc(N2CCN(S(=O)(=O)c3ccccc3)CC2)cc1NCc1cccnc1	Kir1 channel protein	ion flux	inhibitor				6.26
COc1ccc(F)cc1C(=O)NCc1ccc(-c2nn([C@@H](C)C(F)(F)F)c(N)c2C(N)=O)cc1	BTK	phosphorylation in cells	inhibitor	western blot			8.38
